These results are taken from ChEMBL document CHEMBL4152337, “Novel indolo-sophoridinic scaffold as Topo I inhibitors: Design, synthesis and biological evaluation as anticancer agents” (Eur J Med Chem, 2018).

For one data set, the system named is A549. In words: Cytotoxicity against human A549 cells assessed as reduction in cell viability after 48 hrs by MTT assay. The class given is functional, cell-based. To be noted: A549, 48 h. A digest of the protocol: (§1)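 Cells at 3–4 × 10⁴/mL in DMEM + 10% FBS, pre-incubated 24 h in 5% CO₂. Then exposed 48 h to serial dilutions at 1, 5, 10, 20 and 50 µM; final DMSO <0.1%. MTT (5 mg/mL solution) added for 4 h at 37 °C, supernatant removed, formazan dissolved in DMSO, colorimetric read-out.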
(In general: Tetrazolium dyes change colour on reduction, which living cells bring about.)

The target of data set [1] is T1, DNA topoisomerase 1 (Homo sapiens) (UniProt P11387).
T1 sequence (whole entry): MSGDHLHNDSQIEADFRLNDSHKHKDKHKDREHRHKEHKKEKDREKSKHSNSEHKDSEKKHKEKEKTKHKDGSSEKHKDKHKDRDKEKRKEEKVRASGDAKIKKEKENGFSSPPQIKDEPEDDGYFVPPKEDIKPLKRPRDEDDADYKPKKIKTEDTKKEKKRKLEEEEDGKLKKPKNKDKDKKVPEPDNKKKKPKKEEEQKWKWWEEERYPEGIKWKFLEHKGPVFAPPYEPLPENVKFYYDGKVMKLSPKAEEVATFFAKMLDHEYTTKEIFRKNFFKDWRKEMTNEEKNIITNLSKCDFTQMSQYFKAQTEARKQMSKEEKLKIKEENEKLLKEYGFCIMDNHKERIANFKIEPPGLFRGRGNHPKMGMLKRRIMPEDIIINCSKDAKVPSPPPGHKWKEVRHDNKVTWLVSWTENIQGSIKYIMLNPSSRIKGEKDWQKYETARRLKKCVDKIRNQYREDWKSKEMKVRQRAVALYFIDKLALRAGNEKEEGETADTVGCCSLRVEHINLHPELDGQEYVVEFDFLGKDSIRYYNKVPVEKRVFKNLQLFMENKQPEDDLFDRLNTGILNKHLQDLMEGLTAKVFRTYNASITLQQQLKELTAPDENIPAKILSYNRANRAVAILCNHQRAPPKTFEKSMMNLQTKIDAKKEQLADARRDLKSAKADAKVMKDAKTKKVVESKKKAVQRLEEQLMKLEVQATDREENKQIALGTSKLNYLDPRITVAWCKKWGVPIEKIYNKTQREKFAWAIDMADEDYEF
Nature of the data set: Inhibition of recombinant human topoisomerase-1-mediated relaxation of supercoiled pBR322 DNA at 500 uM after 30 mins by ethidium bromide staining based assay. A digest of the protocol: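 Reactions stopped with loading buffer containing 0.5% SDS, bromophenol blue and 15% glycerol. Products run on a horizontal 0.8% agarose gel in 1× TAE at 4 V/cm for 40 min at room temperature. Gel stained with ethidium bromide and imaged.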

The test system of data set [2] is HepG2. Nature of the data set: Cytotoxicity against human HepG2 cells assessed as reduction in cell viability after 48 hrs by MTT assay. The class given is functional, cell-based. To be noted: HepG2, 48 h. A digest of the protocol:
as §1

A further data set deals with CNE-2. In words: Cytotoxicity against human CNE2 cells assessed as reduction in cell viability after 48 hrs by MTT assay. To be noted: CNE-2, 48 h. Type of data set: functional, cell-based. A digest of the protocol: as §1
For data set [3], the system named is HepG2. Nature of the data set: Antitumor activity against human HepG2 cells xenografted in BALB/C nude mouse assessed as tumor weight at 40 mg/kg, ip treated twice per week for 25 days (reference value: 0.84 +/- 0.09 g). Type of data set: functional. A digest of the protocol:
(§2)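 Female BALB/c nude mice, 5–6 weeks old, with subcutaneous flank xenografts of 8 × 10⁶ HepG2 cells. Randomized when tumors reached ~150–200 mm³. Dosed ip twice weekly for 25 days at 40 mg/kg; vehicle was saline with 10% DMSO (n = 6 vehicle, n = 5 per treated group). Caliper measurements every other day, volume = 0.5 × L × W². Tumors excised and weighed at end. Mean ± SD; t-test versus vehicle.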

Data set [4] has as its system HepG2. In words: Antitumor activity against human HepG2 cells xenografted in BALB/C nude mouse assessed as tumor growth at 40 mg/kg, ip treated twice per week for 25 days relative to control. The class given is functional. The essentials: as §2
In general terms: Xenograft models place foreign cells or tissue in a host animal.

The subject of a further data set is Mus musculus. Nature of the data set: Toxicity against BALB/C nude mouse xenografted with human HepG2 cells assessed as body weight loss at 40 mg/kg, ip treated twice per week measured at day 19 post dose. The class given is organism-based. Conditions: in vivo. A digest of the protocol: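 HepG2 subcutaneous xenografts (8 × 10⁶ cells, flank) in female BALB/c nude mice aged 5–6 weeks. At ~150–200 mm³ tumors, ip dosing at 40 mg/kg twice weekly for 25 days; vehicle was saline with 10% DMSO. Body weight tracked every other day from day 1 to day 25. Mean ± SD; t-test versus vehicle.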

The test system of data set [5] is HepG2. In words: Cell cycle arrest in human HepG2 cells accumulation at S phase at 2.5 uM after 24 hrs by propidium iodide staining-based flow cytometric analysis (reference value: 45.44%). The class given is functional. A digest of the protocol:
(§3)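 HepG2 seeded at 2 × 10⁵ cells/well in DMEM + 10% FBS. Treated 24 h at 1, 2.5 or 5 µM. Fixed overnight in cold 75% ethanol at 4 °C, RNase-treated 30 min at 37 °C, then propidium iodide-stained 30 min in the dark. Analysed by flow cytometry. Mean ± SD; representative of three independent experiments.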
A general note: A flow cytometer gives signals particle by particle.

Data set [6] relates to HepG2. Nature of the data set: Antitumor activity against human HepG2 cells xenografted in BALB/C nude mouse assessed as tumor volume at 40 mg/kg, ip treated twice per week for 25 days (reference value: 1185.78 +/- 137.44 mm3). The class given is functional.
For data set [7], the system named is HepG2. In words: Cell cycle arrest in human HepG2 cells accumulation at S phase at 5 uM after 24 hrs by propidium iodide staining-based flow cytometric analysis (reference value: 45.44%). The class given is functional. A digest of the protocol: as §3
Data set [8] deals with HepG2. In words: Cell cycle arrest in human HepG2 cells accumulation at S phase at 1 uM after 24 hrs by propidium iodide staining-based flow cytometric analysis (reference value: 45.44%). The class given is functional. A digest of the protocol:
as §3

Data set [9] concerns HepG2. Nature of the data set: Cell cycle arrest in human HepG2 cells accumulation at G1 phase at 2 to 6 mM after 24 hrs by propidium iodide staining-based flow cytometric analysis. The class given is functional. A digest of the protocol:
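HepG2 cells were seeded at 2 × 10⁵ per well in DMEM with 10% FBS and treated at three concentrations (2, 4, 6) for 24 h. Cells were fixed in cold 75% ethanol at 4 °C overnight, washed in PBS, then given RNase at 37 °C for 30 min and propidium iodide in the dark for 30 min. Read by flow cytometry; mean SD; three independent experiments.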

pIC50: −log10 of the molar value. Activity calls are given as the source filed them. The calls are words filed in the database; no cut-off is given here.

On to `OCCCC[C@@H]1[C@H]2CCCN3CCC[C@H](CN1Cc1cn(Cc4ccccc4)c4ccccc14)[C@@H]23`, for which the pIC50 in the data set on A549 is 4.47; in the data set with HepG2 [2], 5.64; with CNE-2 it was 5.66. For the same molecule, in [1], the inhibition result was “Active”.

Turning to `COC(=O)CCC[C@@H]1[C@H]2CCCN3CCC[C@H](CN1Cc1cn(Cc4ccc5ccccc5c4)c4ccccc14)[C@@H]23`, the results for the pIC50 in the data set with A549, in the data set on HepG2 [2] and with CNE-2 were 4.62, 5.07 and 5.11, respectively. Further, in data set [1], the inhibition entry is “Active”.

Consider `COC(=O)CCC[C@@H]1[C@H]2CCCN3CCC[C@H](CN1Cc1cn(Cc4ccccc4)c4ccccc14)[C@@H]23`, for which the pIC50 in the data set on A549 was 4.36; with HepG2 [2], 5.26; with CNE-2, 5.48. Further, the inhibition result in [1] is “Active”.

`CCc1c2c(nc3ccc(OC(=O)N4CCC(N5CCCCC5)CC4)cc13)-c1cc3c(c(=O)n1C2)COC(=O)[C@]3(O)CC` [IRINOTECAN]: the Activity with HepG2 [3] was 0.47 g; in the data set on Mus musculus it was “Toxic”. Moreover, the T/C with HepG2 [4] came out at 35.08%.

As to `OCCCC[C@@H]1[C@H]2CCCN3CCC[C@H](CN1Cc1cn(Cc4ccc(Br)cc4)c4ccccc14)[C@@H]23`, the Activity in the data set with HepG2 [3] is given as 0.61 g; in the data set on HepG2 [5], 60.68%; in the data set with HepG2 [6], 737.04 mm3; in the data set with HepG2 [7] it was 64.17%; with HepG2 [8] it was 55.77%. Besides, the values for the pIC50 in the data set on A549, in the data set with HepG2 [2] and in the data set on CNE-2 were 4.66, 5.51 and 5.46, respectively. Besides, in the data set on HepG2 [4], the T/C was 55.99%. The inhibition result in [1] was “Active”.

Consider `O=C1CCC[C@@H]2[C@H]3CCCN4CCC[C@H](CN12)[C@@H]34` [SOPHORIDINE], for which the Activity with HepG2 [3] worked out at 0.97 g; with HepG2 [6], 1204.27 mm3. The pIC50 in the data set with A549 was 2.23; with CNE-2, 2.27. In addition, the result in the data set on HepG2 [9] was Active. The T/C with HepG2 [4] stood at 93.38%.

Turning to `COC(=O)CCC[C@@H]1[C@H]2CCCN3CCC[C@H](CN1Cc1cn(Cc4ccc(Cl)cc4)c4ccccc14)[C@@H]23`, the pIC50 with A549 was 5.28; in the data set with HepG2 [2], 5.19; in the data set on CNE-2, 5.34. In [1], the inhibition result is “Active”.

The term pIC50 denotes −log10 of the IC50, conventionally taken in molar units. The term T/C denotes the ratio of treated to control.
